Among the data in PubChem BioAssay are GFP response vs DMSO, GFP response relative to DMSO and GFP response, % of DMSO values, retold here.

Each structure is given as a SMILES string. Calls of active or inactive are those of the source.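 How the source made its calls, unless noted: active means GFP response above 150% of the DMSO level; inconclusive means fewer than 70 events counted for a yeast strain; inactive means the rest.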

A short description of experiment [1]: RPL19A-GFP modulators, yeast TOR pathway, confirmation, cell-based, S. cerevisiae, flow cytometry, cherry picks, mother/daughter gates (AID 2270;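 active means GFP response below 50% of the DMSO control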). Particulars: S. cerevisiae RPL19A-GFP strain, 3 h, at 10 µM, stronger effect = lower value, 100 = same GFP as DMSO wells.
Experiment [2] is described as follows: LAP4-GFP expression modulators in yeast, confirmation, cell-based, cherry picks, flow cytometry, mother/daughter gates (AID 2271;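 active means GFP response above 150% of the DMSO control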;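 further: ratio of sample to DMSO plate mean so 100% equals DMSO level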). Particulars: S. cerevisiae LAP4-GFP strain, 3 h, at 10 µM, stronger effect = higher value, 100 means same as DMSO control. The method in brief:
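System – GFP-fusion yeast strain · Amount – 0.2 OD600 cells · Buffer or medium – SC growth medium · Dosing – single test-compound dose, 10 µM final · Schedule – 3 h treatment at 30 °C with rotation · Detection – GFP by flow cytometry · Read-out – per-gate (all, mother, daughter) GFP response vs DMSO · Benchmarks – positive rapamycin (400 ng/mL), negative DMSO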
In general terms: In flow cytometry, cells or beads pass a laser one at a time.

Experiment [3] is described as follows: modulators of MEP2-GFP levels in yeast, confirmation, S. cerevisiae, flow cytometry GFP, cherry picks (AID 2272;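 active means GFP response above 150% of the DMSO control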;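 further: ratio of well signal to plate DMSO mean so 100% equals DMSO level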). Particulars: S. cerevisiae MEP2-GFP strain, 3 h, at 10 µM, stronger effect = higher value.
Experiment [4] is described as follows: AGP1-GFP expression modulators, hit retest, confirmation, cell-based, flow cytometry, S. cerevisiae, cherry picks (AID 2273).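 Further: median GFP channel fluorescence over the whole cell population gate.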 Particulars: S. cerevisiae AGP1-GFP strain, 3 h, at 10 µM.
Experiment [5] can be described thus: modulators of CIT2-GFP expression in yeast, confirmation, S. cerevisiae, GFP fusion, cherry picks, mother/daughter gates (AID 2274). Particulars: S. cerevisiae CIT2-GFP strain, flow cytometry, 3 h, at 10 µM, stronger effect = higher value.
Where [6] appears, read: measured here: daughter cell gate.
The mark [7] stands for this setting: measured here: mother cell gate.
Setting [8] is: measured here: daughter cell gate response.
Setting [9] is: measured here: mother cell gate response.

Regarding `Cc1ccc(-c2nnc(NC(=O)c3ccc([N+](=O)[O-])o3)o2)c(C)c1`, the GFP response vs DMSO in experiment [1] was 101% (inactive); in experiment [1] (setting [6]), 99.3%; in experiment [1] (setting [7]), 99.8%; in experiment [3], 108% (inactive). The results for the GFP response relative to DMSO in experiment [2], in experiment [2] (setting [8]) and in experiment [2] (setting [9]) were 161% (active), 133% and 160%, respectively. The GFP response, % of DMSO in experiment [4] was 92.3% (inactive); in experiment [5] it was 95.8% (inactive); in experiment [5] (setting [6]), 99.3%; in experiment [5] (setting [7]), 91.5%.
Regarding `Fc1cccc(Cl)c1Cn1ncc2ccccc21`, the GFP response vs DMSO was 97.6% (inactive) in experiment [1], 96.1% in experiment [1] (setting [6]), 96.3% in experiment [1] (setting [7]) and 99% (inactive) in experiment [3]. For the same molecule, the values for the GFP response relative to DMSO in experiment [2], in experiment [2] (setting [8]) and in experiment [2] (setting [9]) were 102% (inactive), 99.1% and 100%, respectively. For the same molecule, the GFP response, % of DMSO in experiment [4] is 101% (inactive); in experiment [5] it was 97.3% (inactive); in experiment [5] (setting [6]), 97.4%; in experiment [5] (setting [7]) it was 96.8%.
For `COC(=O)COc1ccc(S(=O)(=O)N2CCc3ccccc3C2)cc1`, the GFP response vs DMSO in experiment [1] was 101% (inactive); in experiment [1] (setting [6]) it was 100%; in experiment [1] (setting [7]), 103%; in experiment [3], 97.8% (inactive). Also, the values for the GFP response relative to DMSO in experiment [2], in experiment [2] (setting [8]) and in experiment [2] (setting [9]) were 101% (inactive), 102% and 101%, respectively. In addition, the GFP response, % of DMSO in experiment [4] is 99.4% (inactive); in experiment [5] it was 99.1% (inactive); in experiment [5] (setting [6]) it was 96.5%; in experiment [5] (setting [7]), 101%.
`O=C1C2C3C=CC(CO)(O3)C2C(=O)N1c1ccccc1-c1ccccc1` (centres undefined): the GFP response vs DMSO is 113% (inactive) in experiment [1], 117% in experiment [1] (setting [6]), 110% in experiment [1] (setting [7]) and 126% (inactive) in experiment [3]. Besides, the GFP response relative to DMSO is 135% (inactive) in experiment [2], 128% in experiment [2] (setting [8]) and 132% in experiment [2] (setting [9]). Also, the GFP response, % of DMSO in experiment [4] was 109% (inactive); in experiment [5], 124% (inactive); in experiment [5] (setting [6]), 132%; in experiment [5] (setting [7]), 113%.
On to `Cc1c(NC(=O)/C(C#N)=C/c2c(N3CCCCC3)nc3ccccn3c2=O)c(=O)n(-c2ccccc2)n1C`, for which the GFP response vs DMSO is 95% (inactive) in experiment [1], 95.1% in experiment [1] (setting [6]), 96.6% in experiment [1] (setting [7]) and 96.2% (inactive) in experiment [3]. The results for the GFP response relative to DMSO in experiment [2], in experiment [2] (setting [8]) and in experiment [2] (setting [9]) were 94.1% (inactive), 94.4% and 95.1%, respectively. For the same molecule, the GFP response, % of DMSO is 109% (inactive) in experiment [4], 101% (inactive) in experiment [5], 105% in experiment [5] (setting [6]) and 101% in experiment [5] (setting [7]).
On to `COc1cc(OC)cc(C(=O)N2CCN(c3ccccc3F)CC2)c1`, for which the GFP response vs DMSO in experiment [1] is 98.6% (inactive); in experiment [1] (setting [6]), 97.3%; in experiment [1] (setting [7]) it was 99.1%; in experiment [3], 100% (inactive). The results for the GFP response relative to DMSO in experiment [2], in experiment [2] (setting [8]) and in experiment [2] (setting [9]) were 97.4% (inactive), 98.7% and 98.3%, respectively. Besides, the GFP response, % of DMSO in experiment [4] was 98.3% (inactive); in experiment [5], 99.1% (inactive); in experiment [5] (setting [6]) it was 99.7%; in experiment [5] (setting [7]), 98.7%.
For the molecule `O=C(O)C1Sc2[nH]c(=O)sc2C2c3cc(Br)ccc3OC(=O)C12` (centres undefined), the GFP response vs DMSO is 96.3% (inactive) in experiment [1], 97.6% in experiment [1] (setting [6]), 96.8% in experiment [1] (setting [7]) and 195% (active) in experiment [3]. Besides, the GFP response relative to DMSO in experiment [2] was 171% (active); in experiment [2] (setting [8]), 150%; in experiment [2] (setting [9]), 200%. Moreover, the GFP response, % of DMSO in experiment [4] was 102% (inactive); in experiment [5], 111% (inactive); in experiment [5] (setting [6]), 108%; in experiment [5] (setting [7]), 113%.
As to `O=C(O)c1ccc(N/N=C/c2c(F)cccc2Cl)cc1`, the GFP response vs DMSO in experiment [1] is 99.5% (inactive); in experiment [1] (setting [6]), 100%; in experiment [1] (setting [7]), 98.1%; in experiment [3] it was 108% (inactive). The results for the GFP response relative to DMSO in experiment [2], in experiment [2] (setting [8]) and in experiment [2] (setting [9]) were 124% (inactive), 121% and 124%, respectively. The GFP response, % of DMSO in experiment [4] was 94% (inactive); in experiment [5], 96.4% (inactive); in experiment [5] (setting [6]), 92.7%; in experiment [5] (setting [7]), 94.5%.
Take `Cc1cc(NCCN2CCOCC2)n2nc(C)c(-c3ccc(Cl)cc3)c2n1`: the GFP response vs DMSO in experiment [1] is 97.1% (inactive); in experiment [1] (setting [6]), 97%; in experiment [1] (setting [7]), 95.8%; in experiment [3] it was 108% (inactive). Further, the GFP response relative to DMSO in experiment [2] is 106% (inactive); in experiment [2] (setting [8]), 101%; in experiment [2] (setting [9]), 109%. For the same molecule, the GFP response, % of DMSO in experiment [4] was 98.4% (inactive); in experiment [5], 100% (inactive); in experiment [5] (setting [6]), 99.3%; in experiment [5] (setting [7]) it was 99.3%.
